Experimental data as given in ChEMBL document CHEMBL1138362, “Dihydro-alkylthio-benzyl-oxopyrimidines as inhibitors of reverse transcriptase: synthesis and rationalization of the biological data on both wild-type enzyme and relevant clinical mutants” (J Med Chem, 2007).

The molecules below were run on Human immunodeficiency virus 1 (assay: Antiviral activity against HIV1 with reverse transcriptase K103N mutation in MT4 cells after 5 days by MTT method). Conditions: Human immunodeficiency virus 1, MT4, 120 h.
Assay type: functional, organism-based
In short: (§1)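 MT-4 cells from the NIH AIDS Reagent Program were infected with mutant HIV-1 (K103N or Y188L, from the MRC Centralised Facility) in the presence of graded drug concentrations. Mock-infected cells were used for cytotoxicity. Viable cells were counted by MTT colorimetry at day 5 post-infection.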

Compound	EC50
Cc1c(C(C)c2c(Cl)cccc2Cl)nc(SCc2ccc([N+](=O)[O-])cc2)[nH]c1=O (stereo unspecified)	6.22 µM
Cc1c(Cc2c(Cl)cccc2Cl)nc(SC/C=C/c2ccc([N+](=O)[O-])cc2)[nH]c1=O	> 10.8 µM
COc1ccc(CCSc2nc(Cc3c(F)cccc3F)c(C)c(=O)[nH]2)cc1	4.13 µM
CC(=O)Oc1ccc(CSc2nc(Cc3c(F)cccc3F)c(C)c(=O)[nH]2)cc1	> 60.1 µM
CCc1c(Cc2c(F)cccc2F)nc(SCCc2ccc(OC)cc2)[nH]c1=O	1.92 µM
COc1ccc(/C=C/CSc2nc(Cc3c(F)cccc3F)c(C)c(=O)[nH]2)cc1	> 3.93 µM
Cc1c(Cc2c(Cl)cccc2Cl)nc(S/C=C/c2ccc(F)cc2)[nH]c1=O	11.9 µM
CCOc1ccc(CSc2nc(Cc3c(F)cccc3F)c(C)c(=O)[nH]2)cc1	> 62.2 µM
Cc1c(Cc2c(Cl)cccc2Cl)nc(SC/C=C/c2ccc(N(C)C)cc2)[nH]c1=O	> 54.4 µM
COc1ccc(CCCSc2nc(C(C)c3c(Cl)cccc3Cl)c(C)c(=O)[nH]2)cc1 (stereo unspecified)	0.82 µM
COc1ccc(CCSc2nc(C(C)c3c(Cl)cccc3Cl)c(C)c(=O)[nH]2)cc1 (stereo unspecified)	6.57 µM
CC(=O)Oc1ccc(CSc2nc(Cc3c(Cl)cccc3Cl)c(C)c(=O)[nH]2)cc1	> 55.7 µM
Cc1c(C(C)c2c(F)cccc2F)nc(SC/C=C/c2ccc(C#N)cc2)[nH]c1=O (stereo unspecified)	> 59.1 µM

The molecules below were run on Human immunodeficiency virus 1 (assay: Antiviral activity against wild type HIV1 NL4-3 in MT4 cells after 5 days by MTT method). Conditions: Human immunodeficiency virus 1, NL4-3, MT4, 120 h.
Assay type: functional, organism-based
In short: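 MT-4 lymphoid cells, infected with HIV-1 or mock-infected (for cytotoxicity), held with a range of drug concentrations; viable cells scored at day 5 post-infection by tetrazolium (MTT) colorimetry.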

Compound	EC50
Cc1c(C(C)c2c(Cl)cccc2Cl)nc(SCc2ccc([N+](=O)[O-])cc2)[nH]c1=O (stereo unspecified)	0.019 µM
Cc1c(Cc2c(Cl)cccc2Cl)nc(SC/C=C/c2ccc([N+](=O)[O-])cc2)[nH]c1=O	> 10.8 µM
COc1ccc(CCSc2nc(Cc3c(F)cccc3F)c(C)c(=O)[nH]2)cc1	0.0049 µM
CC(=O)Oc1ccc(CSc2nc(Cc3c(F)cccc3F)c(C)c(=O)[nH]2)cc1	22.9 µM
CCc1c(Cc2c(F)cccc2F)nc(SCCc2ccc(OC)cc2)[nH]c1=O	0.0002 µM
COc1ccc(/C=C/CSc2nc(Cc3c(F)cccc3F)c(C)c(=O)[nH]2)cc1	0.043 µM
Cc1c(Cc2c(Cl)cccc2Cl)nc(S/C=C/c2ccc(F)cc2)[nH]c1=O	> 59.4 µM
CCOc1ccc(CSc2nc(Cc3c(F)cccc3F)c(C)c(=O)[nH]2)cc1	0.37 µM
Cc1c(Cc2c(Cl)cccc2Cl)nc(SC/C=C/c2ccc(N(C)C)cc2)[nH]c1=O	> 54.4 µM
COc1ccc(CCCSc2nc(C(C)c3c(Cl)cccc3Cl)c(C)c(=O)[nH]2)cc1 (stereo unspecified)	0.0002 µM
COc1ccc(CCSc2nc(C(C)c3c(Cl)cccc3Cl)c(C)c(=O)[nH]2)cc1 (stereo unspecified)	0.0002 µM
CC(=O)Oc1ccc(CSc2nc(Cc3c(Cl)cccc3Cl)c(C)c(=O)[nH]2)cc1	0.127 µM
Cc1c(C(C)c2c(F)cccc2F)nc(SC/C=C/c2ccc(C#N)cc2)[nH]c1=O (stereo unspecified)	0.14 µM

The molecules below were run on Human immunodeficiency virus type 1 reverse transcriptase (Human immunodeficiency virus 1), Q72547 [Y181I] (assay: Antiviral activity against HIV1 reverse transcriptase Y181I mutant). Conditions: not given.

Compound	ID50
Cc1c(C(C)c2c(Cl)cccc2Cl)nc(SCc2ccc([N+](=O)[O-])cc2)[nH]c1=O (stereo unspecified)	> 20 µM
Cc1c(Cc2c(Cl)cccc2Cl)nc(SC/C=C/c2ccc([N+](=O)[O-])cc2)[nH]c1=O	> 20 µM
COc1ccc(CCSc2nc(Cc3c(F)cccc3F)c(C)c(=O)[nH]2)cc1	> 20 µM
CC(=O)Oc1ccc(CSc2nc(Cc3c(F)cccc3F)c(C)c(=O)[nH]2)cc1	> 20 µM
CCc1c(Cc2c(F)cccc2F)nc(SCCc2ccc(OC)cc2)[nH]c1=O	> 20 µM
COc1ccc(/C=C/CSc2nc(Cc3c(F)cccc3F)c(C)c(=O)[nH]2)cc1	> 20 µM
Cc1c(Cc2c(Cl)cccc2Cl)nc(S/C=C/c2ccc(F)cc2)[nH]c1=O	> 20 µM
CCOc1ccc(CSc2nc(Cc3c(F)cccc3F)c(C)c(=O)[nH]2)cc1	> 20 µM
Cc1c(Cc2c(Cl)cccc2Cl)nc(SC/C=C/c2ccc(N(C)C)cc2)[nH]c1=O	> 20 µM
COc1ccc(CCCSc2nc(C(C)c3c(Cl)cccc3Cl)c(C)c(=O)[nH]2)cc1 (stereo unspecified)	> 20 µM
COc1ccc(CCSc2nc(C(C)c3c(Cl)cccc3Cl)c(C)c(=O)[nH]2)cc1 (stereo unspecified)	> 20 µM
CC(=O)Oc1ccc(CSc2nc(Cc3c(Cl)cccc3Cl)c(C)c(=O)[nH]2)cc1	> 20 µM
Cc1c(C(C)c2c(F)cccc2F)nc(SC/C=C/c2ccc(C#N)cc2)[nH]c1=O (stereo unspecified)	> 20 µM

These molecules were tested on Human immunodeficiency virus 1 (assay: Antiviral activity against HIV1 with reverse transcriptase Y188L mutation in MT4 cells after 5 days by MTT method). Conditions: Human immunodeficiency virus 1, MT4, 120 h.
Assay type: functional, organism-based
In short: as §1

Compound	EC50
Cc1c(C(C)c2c(Cl)cccc2Cl)nc(SCc2ccc([N+](=O)[O-])cc2)[nH]c1=O (stereo unspecified)	9.95 µM
Cc1c(Cc2c(Cl)cccc2Cl)nc(SC/C=C/c2ccc([N+](=O)[O-])cc2)[nH]c1=O	> 10.8 µM
COc1ccc(CCSc2nc(Cc3c(F)cccc3F)c(C)c(=O)[nH]2)cc1	8.53 µM
CC(=O)Oc1ccc(CSc2nc(Cc3c(F)cccc3F)c(C)c(=O)[nH]2)cc1	> 60.1 µM
CCc1c(Cc2c(F)cccc2F)nc(SCCc2ccc(OC)cc2)[nH]c1=O	> 60.1 µM
COc1ccc(/C=C/CSc2nc(Cc3c(F)cccc3F)c(C)c(=O)[nH]2)cc1	> 3.93 µM
Cc1c(Cc2c(Cl)cccc2Cl)nc(S/C=C/c2ccc(F)cc2)[nH]c1=O	> 59.4 µM
CCOc1ccc(CSc2nc(Cc3c(F)cccc3F)c(C)c(=O)[nH]2)cc1	> 62.2 µM
Cc1c(Cc2c(Cl)cccc2Cl)nc(SC/C=C/c2ccc(N(C)C)cc2)[nH]c1=O	> 54.4 µM
COc1ccc(CCCSc2nc(C(C)c3c(Cl)cccc3Cl)c(C)c(=O)[nH]2)cc1 (stereo unspecified)	0.28 µM
COc1ccc(CCSc2nc(C(C)c3c(Cl)cccc3Cl)c(C)c(=O)[nH]2)cc1 (stereo unspecified)	8.17 µM
CC(=O)Oc1ccc(CSc2nc(Cc3c(Cl)cccc3Cl)c(C)c(=O)[nH]2)cc1	> 55.7 µM
Cc1c(C(C)c2c(F)cccc2F)nc(SC/C=C/c2ccc(C#N)cc2)[nH]c1=O (stereo unspecified)	> 59.1 µM

What follows are molecules tested on Human immunodeficiency virus 1 (assay: Antiviral activity against HIV1 with reverse transcriptase Y181C mutation in MT4 cells after 5 days by MTT method). Conditions: Human immunodeficiency virus 1, MT4, 120 h.
Assay type: functional, organism-based

Compound	EC50
Cc1c(C(C)c2c(Cl)cccc2Cl)nc(SCc2ccc([N+](=O)[O-])cc2)[nH]c1=O (stereo unspecified)	7.15 µM
Cc1c(Cc2c(Cl)cccc2Cl)nc(SC/C=C/c2ccc([N+](=O)[O-])cc2)[nH]c1=O	> 10.8 µM
COc1ccc(CCSc2nc(Cc3c(F)cccc3F)c(C)c(=O)[nH]2)cc1	6.34 µM
CC(=O)Oc1ccc(CSc2nc(Cc3c(F)cccc3F)c(C)c(=O)[nH]2)cc1	> 60.1 µM
CCc1c(Cc2c(F)cccc2F)nc(SCCc2ccc(OC)cc2)[nH]c1=O	2.78 µM
COc1ccc(/C=C/CSc2nc(Cc3c(F)cccc3F)c(C)c(=O)[nH]2)cc1	> 3.93 µM
Cc1c(Cc2c(Cl)cccc2Cl)nc(S/C=C/c2ccc(F)cc2)[nH]c1=O	> 59.4 µM
CCOc1ccc(CSc2nc(Cc3c(F)cccc3F)c(C)c(=O)[nH]2)cc1	1.19 µM
Cc1c(Cc2c(Cl)cccc2Cl)nc(SC/C=C/c2ccc(N(C)C)cc2)[nH]c1=O	> 54.4 µM
COc1ccc(CCCSc2nc(C(C)c3c(Cl)cccc3Cl)c(C)c(=O)[nH]2)cc1 (stereo unspecified)	0.24 µM
COc1ccc(CCSc2nc(C(C)c3c(Cl)cccc3Cl)c(C)c(=O)[nH]2)cc1 (stereo unspecified)	3.76 µM
CC(=O)Oc1ccc(CSc2nc(Cc3c(Cl)cccc3Cl)c(C)c(=O)[nH]2)cc1	8.64 µM
Cc1c(C(C)c2c(F)cccc2F)nc(SC/C=C/c2ccc(C#N)cc2)[nH]c1=O (stereo unspecified)	> 59.1 µM

Each molecule was assayed on Human immunodeficiency virus 1 [K103N] (assay: Antiviral activity against HIV1 reverse transcriptase K103N mutant). Conditions: not given.

Compound	ID50
Cc1c(C(C)c2c(Cl)cccc2Cl)nc(SCc2ccc([N+](=O)[O-])cc2)[nH]c1=O (stereo unspecified)	> 20 µM
Cc1c(Cc2c(Cl)cccc2Cl)nc(SC/C=C/c2ccc([N+](=O)[O-])cc2)[nH]c1=O	> 20 µM
COc1ccc(CCSc2nc(Cc3c(F)cccc3F)c(C)c(=O)[nH]2)cc1	3.5 µM
CC(=O)Oc1ccc(CSc2nc(Cc3c(F)cccc3F)c(C)c(=O)[nH]2)cc1	> 20 µM
CCc1c(Cc2c(F)cccc2F)nc(SCCc2ccc(OC)cc2)[nH]c1=O	> 20 µM
COc1ccc(/C=C/CSc2nc(Cc3c(F)cccc3F)c(C)c(=O)[nH]2)cc1	> 20 µM
Cc1c(Cc2c(Cl)cccc2Cl)nc(S/C=C/c2ccc(F)cc2)[nH]c1=O	> 20 µM
CCOc1ccc(CSc2nc(Cc3c(F)cccc3F)c(C)c(=O)[nH]2)cc1	> 20 µM
Cc1c(Cc2c(Cl)cccc2Cl)nc(SC/C=C/c2ccc(N(C)C)cc2)[nH]c1=O	> 20 µM
COc1ccc(CCCSc2nc(C(C)c3c(Cl)cccc3Cl)c(C)c(=O)[nH]2)cc1 (stereo unspecified)	> 20 µM
COc1ccc(CCSc2nc(C(C)c3c(Cl)cccc3Cl)c(C)c(=O)[nH]2)cc1 (stereo unspecified)	> 20 µM
CC(=O)Oc1ccc(CSc2nc(Cc3c(Cl)cccc3Cl)c(C)c(=O)[nH]2)cc1	> 20 µM
Cc1c(C(C)c2c(F)cccc2F)nc(SC/C=C/c2ccc(C#N)cc2)[nH]c1=O (stereo unspecified)	> 20 µM

The molecules below were run against Human immunodeficiency virus type 1 reverse transcriptase (Human immunodeficiency virus 1) (UniProt Q72547) (assay: Antiviral activity against wild type HIV1 reverse transcriptase). Conditions: not given.

Compound	ID50
Cc1c(C(C)c2c(Cl)cccc2Cl)nc(SCc2ccc([N+](=O)[O-])cc2)[nH]c1=O (stereo unspecified)	0.408 µM
Cc1c(Cc2c(Cl)cccc2Cl)nc(SC/C=C/c2ccc([N+](=O)[O-])cc2)[nH]c1=O	3.81 µM
COc1ccc(CCSc2nc(Cc3c(F)cccc3F)c(C)c(=O)[nH]2)cc1	0.029 µM
CC(=O)Oc1ccc(CSc2nc(Cc3c(F)cccc3F)c(C)c(=O)[nH]2)cc1	48 µM
CCc1c(Cc2c(F)cccc2F)nc(SCCc2ccc(OC)cc2)[nH]c1=O	0.022 µM
COc1ccc(/C=C/CSc2nc(Cc3c(F)cccc3F)c(C)c(=O)[nH]2)cc1	0.25 µM
Cc1c(Cc2c(Cl)cccc2Cl)nc(S/C=C/c2ccc(F)cc2)[nH]c1=O	> 20 µM
CCOc1ccc(CSc2nc(Cc3c(F)cccc3F)c(C)c(=O)[nH]2)cc1	0.8 µM
Cc1c(Cc2c(Cl)cccc2Cl)nc(SC/C=C/c2ccc(N(C)C)cc2)[nH]c1=O	0.778 µM
COc1ccc(CCCSc2nc(C(C)c3c(Cl)cccc3Cl)c(C)c(=O)[nH]2)cc1 (stereo unspecified)	9.76 µM
COc1ccc(CCSc2nc(C(C)c3c(Cl)cccc3Cl)c(C)c(=O)[nH]2)cc1 (stereo unspecified)	0.593 µM
CC(=O)Oc1ccc(CSc2nc(Cc3c(Cl)cccc3Cl)c(C)c(=O)[nH]2)cc1	0.085 µM
Cc1c(C(C)c2c(F)cccc2F)nc(SC/C=C/c2ccc(C#N)cc2)[nH]c1=O (stereo unspecified)	0.161 µM
